Test results as given in ChEMBL document CHEMBL1944556, “Natural Product Based 6-Hydroxy-2,3,4,6-tetrahydropyrrolo[1,2-a]pyrimidinium Scaffold as A New Antifungal Template” (ACS Med Chem Lett, 2011).
Converted amounts (≈) assume the structure as drawn. The source made the active and inactive calls. No cut-off for these calls is given here.

Tests used:
Aspergillus fumigatus [1] = experiment: Antifungal activity against Aspergillus fumigatus ATCC 90906 at 20 ug/ml; type: functional, organism-based
Candida albicans [2] = experiment: Antifungal activity against Candida albicans ATCC 90028 at 20 ug/ml; type: functional, organism-based
Vero = experiment: Cytotoxicity against african green monkey Vero cells; type: cell-based; conditions: Chlorocebus sabaeus
Cryptococcus neoformans [3] = experiment: Antifungal activity against Cryptococcus neoformans ATCC 90113 at 20 ug/ml; type: functional, organism-based
Aspergillus fumigatus [4] = experiment: Antifungal activity against Aspergillus fumigatus ATCC 90906; type: functional
Outline: (§1)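 Read-outs were MIC and MFC, in μg/mL. MFC is the lowest concentration that kills the fungus.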

[5] = Selectivity index of IC50 for african green monkey Vero cells to MFC for Cryptococcus neoformans ATCC 90113; type: toxicity, cell-based; conditions: read-out: Selectivity Index
Outline: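 The index is the Vero cell cytotoxicity IC50 divided by the MFC against C. neoformans.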

Candida albicans [6] = experiment: Antifungal activity against Candida albicans ATCC 90028; type: functional; outline: as §1
Cryptococcus neoformans [7] = experiment: Antifungal activity against Cryptococcus neoformans ATCC 90113; type: functional; outline: as §1
Candida albicans [8] = experiment: Antifungal activity against fluconazole-resistant Candida albicans isolate 1 isolated from AIDS patient; type: functional
Candida albicans [9] = experiment: Antifungal activity against Candida albicans ATCC 14053; type: functional; outline: as §1
Aspergillus fumigatus [10] = experiment: Antifungal activity against Aspergillus fumigatus ATCC 204305; type: functional
Cryptococcus neoformans [11] = experiment: Antifungal activity against Cryptococcus neoformans ATCC 66031; type: functional
Candida albicans [12] = experiment: Antifungal activity against Candida albicans ATCC 32354; type: functional
[13] = system: Cryptococcus bacillisporus; experiment: Antifungal activity against fluconazole-resistant Cryptococcus gattii ATCC 32609; type: functional
Candida albicans [14] = experiment: Antifungal activity against fluconazole-resistant Candida albicans isolate 17 isolated from AIDS patient; type: functional
Candida albicans [15] = experiment: Antifungal activity against Candida albicans ATCC 60193 at 160 ug/ml; type: functional, organism-based
Candida albicans [16] = experiment: Antifungal activity against Candida albicans ATCC 14053 at 160 ug/ml; type: functional, organism-based
Candida albicans [17] = experiment: Antifungal activity against Candida albicans ATCC 32354 at 160 ug/ml; type: functional, organism-based
Candida albicans [18] = experiment: Antifungal activity against fluconazole-resistant Candida albicans isolate 1 isolated from AIDS patient at 160 ug/ml; type: functional, organism-based
Candida albicans [19] = experiment: Antifungal activity against Candida albicans ATCC 90028 at 160 ug/ml; type: functional, organism-based
Candida tropicalis [20] = experiment: Antifungal activity against Candida tropicalis ATCC 750; type: functional
Aspergillus flavus [21] = experiment: Antifungal activity against Aspergillus flavus ATCC 204304 at 160 ug/ml; type: functional, organism-based
Candida parapsilosis [22] = experiment: Antifungal activity against Candida parapsilosis ATCC 22019 at 160 ug/ml; type: functional, organism-based
Nakaseomyces glabratus [23] = experiment: Antifungal activity against intrinsically fluconazole-resistant Candida glabrata ATCC 90030; type: functional
Aspergillus fumigatus [24] = experiment: Antifungal activity against Aspergillus fumigatus ATCC 204305 at 160 ug/ml; type: functional, organism-based
Pichia kudriavzevii = experiment: Antifungal activity against intrinsically fluconazole-resistant Candida krusei ATCC 6258; type: functional
Candida tropicalis [25] = experiment: Antifungal activity against Candida tropicalis ATCC 750 at 160 ug/ml; type: functional, organism-based
Aspergillus fumigatus [26] = experiment: Antifungal activity against Aspergillus fumigatus ATCC 13073 at 160 ug/ml; type: functional, organism-based
Candida albicans [27] = experiment: Antifungal activity against fluconazole-resistant Candida albicans isolate 17 isolated from AIDS patient at 160 ug/ml; type: functional, organism-based
Nakaseomyces glabratus [28] = experiment: Antifungal activity against intrinsically fluconazole-resistant Candida glabrata ATCC 90030 at 160 ug/ml; type: functional, organism-based
Aspergillus niger [29] = experiment: Antifungal activity against Aspergillus niger ATCC 16404 at 160 ug/ml; type: functional, organism-based
Candida albicans [30] = experiment: Antifungal activity against amphotericin-B-resistant Candida albicans ATCC 200955 at 160 ug/ml; type: functional, organism-based
Candida albicans [31] = experiment: Antifungal activity against amphotericin-B-resistant Candida albicans ATCC 200955; type: functional
Aspergillus fumigatus [32] = experiment: Antifungal activity against Aspergillus fumigatus ATCC 90906 at 160 ug/ml; type: functional, organism-based
Candida parapsilosis [33] = experiment: Antifungal activity against Candida parapsilosis ATCC 22019; type: functional; conditions: Lodderomyces parapsilosis
Candida albicans [34] = experiment: Antifungal activity against Candida albicans ATCC 60193; type: functional
Aspergillus niger [35] = experiment: Antifungal activity against Aspergillus niger ATCC 16404 at 5 ug/ml; type: functional, organism-based
Aspergillus fumigatus [36] = experiment: Antifungal activity against Aspergillus fumigatus ATCC 13073; type: functional
Outline: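 Panel of 23 fungal strains assayed by the group's previously published protocol. Read-outs in μg/mL are the MIC and the MFC, the lowest concentration that kills the fungus. The highest concentration tested was 160 μg/mL, or 5 μg/mL for some agents.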

Aspergillus flavus [37] = experiment: Antifungal activity against Aspergillus flavus ATCC 204304; type: functional
Outline: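 Panel of 23 fungal strains assayed by the group's previously published protocol. Read-outs in μg/mL are the MIC and the MFC, the lowest concentration that kills the fungus.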

CCCCCCC1(O)C=CC2=[N+](C)CCCN21.[I-] (centres undefined)
Activity (Aspergillus fumigatus [1]): inactive
Activity (Candida albicans [2]): inactive
IC50 (Vero): > 25 µg/mL
Activity (Cryptococcus neoformans [3]): inactive

CCCCCCCCCCCCCCCCC1(O)C=CC2=[N+](C)CCCN21.[I-] (centres undefined)
MFC (Aspergillus fumigatus [4]): 5 µg/mL
MIC (Aspergillus fumigatus [4]): 5 µg/mL
selectivity ratio [5]: 13
MFC (Candida albicans [6]): 2.5 µg/mL
MIC (Candida albicans [6]): 2.5 µg/mL
IC50 (Vero): 16 µg/mL
MFC (Cryptococcus neoformans [7]): 1.25 µg/mL
MIC (Cryptococcus neoformans [7]): 1.25 µg/mL

CCCCCCCCCCCCC1(O)C=CC2=[N+](C)CCCN21.[I-] (centres undefined)
MFC (Aspergillus fumigatus [4]): 10 µg/mL
MIC (Aspergillus fumigatus [4]): 5 µg/mL
selectivity ratio [5]: 29
MFC (Candida albicans [6]): 10 µg/mL
MIC (Candida albicans [6]): 7.5 µg/mL
IC50 (Vero): 18.3 µg/mL
MFC (Cryptococcus neoformans [7]): 0.63 µg/mL
MIC (Cryptococcus neoformans [7]): 0.63 µg/mL

CCCCCCCCCCCCCCC1(O)C=CC2=[N+](C)CCCN21.[I-] (centres undefined)
MIC (Candida albicans [8]): 1.25 µg/mL
MIC (Candida albicans [9]): 1.88 µg/mL
MFC (Aspergillus fumigatus [10]): 10 µg/mL
MFC (Aspergillus fumigatus [4]): 5 µg/mL
MIC (Aspergillus fumigatus [4]): 1.88 µg/mL
selectivity ratio [5]: 53
MFC (Cryptococcus neoformans [11]): 0.31 µg/mL
MIC (Cryptococcus neoformans [11]): 0.23 µg/mL
MFC (Candida albicans [12]): 10 µg/mL
MIC (Candida albicans [6]): 1.88 µg/mL
IC50 (Vero): 16.5 µg/mL
MFC [13]: 0.63 µg/mL
MIC [13]: 0.63 µg/mL
MFC (Candida albicans [14]): 2.5 µg/mL
MFC (Cryptococcus neoformans [7]): 0.31 µg/mL
MIC (Cryptococcus neoformans [7]): 0.31 µg/mL

OC(Cn1cncn1)(Cn1cncn1)c1ccc(F)cc1F [FLUCONAZOLE]
Activity (Candida albicans [15]): inactive
Activity (Candida albicans [16]): inactive
Activity (Candida albicans [17]): inactive
Activity (Candida albicans [18]): inactive
Activity (Candida albicans [19]): inactive
MIC (Candida tropicalis [20]): 13.1 µg/mL (≈ 42.8 µM)
Activity (Aspergillus flavus [21]): inactive
MIC (Candida albicans [8]): 10.4 µg/mL (≈ 33.9 µM)
MIC (Candida albicans [9]): 0.25 µg/mL (≈ 0.816 µM)
Activity (Candida parapsilosis [22]): inactive
MIC (Nakaseomyces glabratus [23]): 45 µg/mL (≈ 147 µM)
Activity (Aspergillus fumigatus [24]): inactive
MFC (Pichia kudriavzevii): 80 µg/mL (≈ 261 µM)
MIC (Pichia kudriavzevii): 45 µg/mL (≈ 147 µM)
MFC (Cryptococcus neoformans [11]): 12.5 µg/mL (≈ 40.8 µM)
MIC (Cryptococcus neoformans [11]): 3.91 µg/mL (≈ 12.8 µM)
MIC (Candida albicans [12]): 0.94 µg/mL (≈ 3.07 µM)
MIC (Candida albicans [6]): 0.51 µg/mL (≈ 1.67 µM)
MFC [13]: 50 µg/mL (≈ 163 µM)
MIC [13]: 50 µg/mL (≈ 163 µM)
Activity (Candida tropicalis [25]): inactive
Activity (Aspergillus fumigatus [26]): inactive
Activity (Candida albicans [27]): inactive
Activity (Nakaseomyces glabratus [28]): inactive
Activity (Aspergillus niger [29]): inactive
Activity (Candida albicans [30]): inactive
MIC (Candida albicans [31]): 0.35 µg/mL (≈ 1.14 µM)
MFC (Cryptococcus neoformans [7]): 25 µg/mL (≈ 81.6 µM)
MIC (Cryptococcus neoformans [7]): 9.38 µg/mL (≈ 30.6 µM)
Activity (Aspergillus fumigatus [32]): inactive
MIC (Candida parapsilosis [33]): 2.8 µg/mL (≈ 9.14 µM)
MIC (Candida albicans [34]): 0.2 µg/mL (≈ 0.653 µM)

C[C@@H]1[C@H](O)[C@@H](C)/C=C/C=C/C=C/C=C/C=C/C=C/C=C/[C@H](O[C@@H]2O[C@H](C)[C@@H](O)[C@H](N)[C@@H]2O)C[C@@H]2O[C@](O)(C[C@@H](O)C[C@@H](O)[C@H](O)CC[C@@H](O)C[C@@H](O)CC(=O)O[C@H]1C)C[C@H](O)[C@H]2C(=O)O [AMPHOTERICIN B]
Activity (Aspergillus niger [35]): inactive
MFC (Aspergillus fumigatus [36]): 10 µg/mL (≈ 10.8 µM)
MIC (Aspergillus fumigatus [36]): 1.5 µg/mL (≈ 1.62 µM)
MFC (Cryptococcus neoformans [11]): 0.31 µg/mL (≈ 0.335 µM)
MIC (Cryptococcus neoformans [11]): 0.16 µg/mL (≈ 0.173 µM)
MFC (Aspergillus flavus [37]): 5 µg/mL (≈ 5.41 µM)
IC50 (Vero): 4.7 µg/mL (≈ 5.09 µM)
MFC [13]: 0.57 µg/mL (≈ 0.617 µM)
MIC [13]: 0.57 µg/mL (≈ 0.617 µM)
MIC (Candida albicans [14]): 0.94 µg/mL (≈ 1.02 µM)
MIC (Candida albicans [31]): 1.88 µg/mL (≈ 2.03 µM)

CCCCCCCCCCCCCCCCCCC1(O)C=CC2=[N+](C)CCCN21.[I-] (centres undefined)
Activity (Aspergillus fumigatus [1]): inactive
MIC (Aspergillus fumigatus [4]): 10 µg/mL
selectivity ratio [5]: 6
MFC (Candida albicans [6]): 2.5 µg/mL
MIC (Candida albicans [6]): 2.5 µg/mL
IC50 (Vero): 12.3 µg/mL
MFC (Cryptococcus neoformans [7]): 1.97 µg/mL
MIC (Cryptococcus neoformans [7]): 1.61 µg/mL

CCCCCCCCCCC1(O)C=CC2=[N+](C)CCCN21.[I-] (centres undefined)
Activity (Aspergillus fumigatus [1]): inactive
selectivity ratio [5]: 2
Activity (Candida albicans [2]): inactive
MIC (Candida albicans [6]): 20 µg/mL
IC50 (Vero): 21.3 µg/mL
MFC (Cryptococcus neoformans [7]): 10 µg/mL
MIC (Cryptococcus neoformans [7]): 10 µg/mL
